Source: PubChem BioAssay
TCR CD3 inh – human TCR-CD3 binding inhibition; AID 651800; inhibition, % at 9.4 µM; 360,000 tested, 0.37% active; TAMRA-labeled TCR probe fluorescence, biochemical; in the data active = inhibition above about 19%;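 note: recombinant mutant TCR 2C K166C tagged with TAMRA read by polarization; 0% = receptor in buffer alone and 100% = receptor with positive control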
Tn7 DDE FP – inhibitors of Tn7 peptide binding to human fibrin DD(E). P02675. FP displacement of FITC-Tn7 peptide from fibrin DD(E); 0% = median of compound wells per plate. inhibition, % at 8.3 µM. 370,000 tested, 0.13% active. AID 720508;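 active = inhibition above the mean of compounds falling within the control limits plus 3 SD of them, cut at about 14% in these data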;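 note: 0% = plate median of compound wells and 100% = 10 µM Aha-Tn7 peptide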
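Assay system: Human clot-derived fibrin DD(E) complex | Buffer or medium: Tris/NaCl/CaCl2 buffer, pH 7.8 | Repeats: One replicate per compound | Benchmarks: Aha-Tn7 high control | Measure: % inhibition scaled between sample-field median and high-control FP | Schedule: 10 min plus 3 h, room temperature | Signal: Fluorescence polarization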
SIAE primary – inhibitors of human sialic acid acetylesterase SIAE; 370,000 tested, 0.69% active; SIAE FP-Rh probe binding, fluorescence polarization; AID 1053197; inhibition, % at 9.66 µM;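 active = inhibition above a cutoff: mean of compounds within the control limits plus 3 SD of those, cut at about 17% in these data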;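 note: 0% = plate median of compound wells and 100% = probe without SIAE protein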
Target sequence (Q9HAT2 whole entry, looked up): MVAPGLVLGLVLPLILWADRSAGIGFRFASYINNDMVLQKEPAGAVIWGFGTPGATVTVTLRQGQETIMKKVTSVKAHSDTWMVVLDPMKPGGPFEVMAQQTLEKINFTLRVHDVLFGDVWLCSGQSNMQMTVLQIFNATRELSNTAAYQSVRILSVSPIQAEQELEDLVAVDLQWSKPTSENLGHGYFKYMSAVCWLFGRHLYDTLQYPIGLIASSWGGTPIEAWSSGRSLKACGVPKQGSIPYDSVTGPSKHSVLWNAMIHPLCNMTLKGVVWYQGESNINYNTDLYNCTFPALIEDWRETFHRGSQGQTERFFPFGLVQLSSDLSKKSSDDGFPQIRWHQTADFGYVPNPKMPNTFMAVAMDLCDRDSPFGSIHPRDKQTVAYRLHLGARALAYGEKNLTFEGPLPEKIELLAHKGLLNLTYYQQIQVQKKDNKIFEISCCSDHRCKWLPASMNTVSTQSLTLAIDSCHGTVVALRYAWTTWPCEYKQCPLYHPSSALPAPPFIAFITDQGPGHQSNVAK
Tn6 DDE FP – inhibitors of Tn6 peptide binding to human fibrin DD(E). 370,000 tested, 0.21% active. inhibition, % at 8.3 µM. P02675. Fibrin DD(E) TRITC-Tn6 fluorescence polarization displacement;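 active = inhibition above a per-campaign cutoff: mean of compounds within control limits plus 3 SD, cut at about 15% in these data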;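 note: 0% = median of all compound wells on the plate and 100% = blocking peptide control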
HTRA1 inhibitor – HTRA1 (human) protease inhibition; Q92743; recombinant HTRA1, FP-rhodamine activity-based probe, fluorescence polarization; inhibition, % at 5.96 µM; 340,000 tested, 0.5% active; AID 504803; in the data active = inhibition above about 36%;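 note: 0% = enzyme with DMSO and 100% = wells lacking enzyme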
ABHD4 inh – ABHD4 (mouse) inhibition, primary FP screen. Q8VD66. 370,000 tested, 0.54% active. AID 720543. inhibition, % at 8.92 µM. purified mABHD4, FP-Rh probe fluorescence polarization;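 active = inhibition exceeding the mean over every tested compound plus 3 SD, cut at about 30% in these data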;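 note: 0% = plate median of compound wells and 100% = S159A mutant with DMSO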
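Assay system: mABHD4 protein; medium: HEPES pH 7.0, NaCl, Pluronic buffer; dosing: 8.92 µM, single dose; schedule: 45 min + 60 min at 25 °C; signal: FP readout, ex 525 nm / em 598 nm; read-out: normalized percent inhibition of probe labeling; repeats: single replicate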
SIAE inh conf – human SIAE inhibition, confirmation; shares compounds with SIAE primary; SIAE FP-Rh activity-based probe, fluorescence polarization; inhibition, % at 9.66 µM; 2,300 tested, 13% active; AID 1117263;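 active = mean inhibition of the replicates above the hit cutoff set in the primary screen, cut at about 17% in these data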;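 note: 0% = SIAE with DMSO and probe and 100% = probe without SIAE; inhibitors lower polarization as more probe stays unbound to SIAE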
Starred values were filed as active, the others as inactive; · = no result given; ! = repeats disagree. This is a sample that favours compounds with a hit; in the whole collection about 1.8% have one here.

SMILES	TCR CD3 inh	Tn7 DDE FP	SIAE primary	Tn6 DDE FP	HTRA1 inhibitor	ABHD4 inh	SIAE inh conf
CCOC(=O)N(C)[C@H]1C[C@H]2c3cc(-c4ccccc4C)ccc3CCN2C[C@H]1[C@H](C)O	6	1	-1	-3	·	-1	·
COc1cccc(OCCn2cc(/C=N/NC(=O)c3ccncc3)c3ccccc32)c1	-2	-5	31*	-1	1	0	0
COc1cc(/C=N/Nc2ccc(Cl)c(C(=O)O)c2)ccc1OC(=O)c1ccco1	5	0	11	0	-3	6	·
CC1=NN(c2ccc(S(=O)(=O)O)cc2C)C(=O)C1	-2	0	20*	-9	2	2	1
COc1cc(CNc2ccc(N3CCCC3)cc2)ccc1OCc1ccccc1	0	-10	10	0	28	24	·
CC1(C)CC(=O)N(CC(=O)N2CCN(Cc3ccc4c(c3)OCO4)CC2)c2ccccc2S1(=O)=O	·	6	-3	-5	·	1	·
Cc1cc(C)nc(OC(C(=O)O)C(OCC(C)C)(c2ccccc2)c2ccccc2)n1 (stereo not drawn)	-6	4	-3	3	1	11	·
O=C1C(NS(=O)(=O)c2ccc(Br)cc2)=C(N2CCCCC2)C(=O)c2ccccc21	-2	0	6	-9	15	13	·
C=CCn1c(COc2ccc(C)cc2)nnc1SCC(=O)Nc1ccc(Oc2ccccc2)cc1	·	1	-2	1	·	-6	·
Cc1ccc(OCCn2cc(/C=N/NC(=O)c3ccncc3)c3ccccc32)cc1	-7	-5	29*	-9	-11	-3	-1
COc1ccc(S[C@]2(C(=O)N(C)C)CC(=O)N(c3ccc(C#N)cc3)[C@@H]2c2ccc(OC)cc2)cc1	·	-3	-3	1	·	-6	·
COC(=O)c1cc(C(c2ccccc2O)C2CCCO2)n2cccc(C(C)(C)C)c12 (stereo not drawn)	·	10	5	1	·	-1	·
NC(=O)COC(=O)c1c2c(nc3ccccc13)CCCCC2	-2	-1	17*	-7	2	-6	3
CCOC(=O)c1[nH]c2ccc(Br)cc2c1NC(=O)CCN1CCN(C(=O)OCC)CC1	5	-9	18*	-5	-6	-7	0
CC(C)(C)CCN1CCC(CN2CCNC2=S)CC1	-7	10	18*	3	4	6	5
Brc1ccc2nc(-c3ccncc3)c(NC3CCCC3)n2c1	0	-1	19*	-4	5	0	2
COc1ccc(C=C(C#N)C(=O)c2ccccc2)cc1	-7	-6	-5	4	·	-57	·
Nc1c(C(=O)Nc2ccccc2)sc2nc(-c3ccco3)ccc12	6	3	30*	4	-7	8	5
O=C(OC12CCCN(C1)/C(=C/c1cccc(Cl)c1)C2)c1cccc(F)c1 (stereo not drawn)	·	2	-3	-3	·	3	·
COc1ccc(C(=O)N2CCC[C@@H]2C(=O)N2CCC[C@@H]2C(=O)NCc2ccccc2)cc1F	-7	-1	0	0	·	4	·
CN(C(=O)[C@H]1O[C@@H](n2cnc(C(N)=O)n2)[C@H](O)[C@@H]1O)c1ccccc1	3	-4	1	0	·	5	·
Cc1cc(C(=O)O)ccc1-c1ccc(/C=C2\NC(=O)N(Cc3ccccc3Cl)C2=O)o1	·	·	·	·	-9	·	·
CCc1cccc(C)c1NC(=O)COC(=O)c1c2c(nc3ccccc13)/C(=C\c1cccs1)CCC2	9	4	-3	0	-36	-17	·
Cn1cc(C(=O)N2CCc3ccccc32)cn1	-3	-4	184*	0	7	2	1
C=CCN(CC#CC1=CCCCC1)Cc1ccccc1	·	-2	3	9	·	-1	·
SMILES	TCR CD3 inh	Tn7 DDE FP	SIAE primary	Tn6 DDE FP	HTRA1 inhibitor	ABHD4 inh	SIAE inh conf
O=C(CSc1ccc(-c2ccco2)nn1)Nc1ccc(F)cc1F	-2	-2	19*	-6	4	22	2
CCCC[C@@H]1C(=O)N2N=Cc3cscc3[C@H]2N2N=Cc3cscc3[C@@H]12	·	12	-2	-2	·	-4	·
COc1ccc(NC(=O)/C=C/c2cc(OC)c(OC)c(OC)c2)cn1	2	1	21*	-6	3	4	3
CC(C)(C)c1ccccc1NC(=O)COC(=O)CN1C(=O)NC2(CCCC2)C1=O	7	-5	21*	-2	5	1	4
O=C(CNc1ccc2ccccc2c1)N/N=C/c1ccc(OC(=O)/C=C/c2ccco2)cc1	-3	0	22*	3	8	-6	14
COC(=O)[C@]12C[C@H](CC(=O)NCc3ccc(OC)c(OC)c3)C(=O)N(Cc3cccc4ccccc34)C1=C[C@H](COCc1ccccc1)O[C@@H]2C	·	2	-4	-3	·	-11	·
CC(C)Oc1cccc(-c2csc(N3CCC(C(N)=O)CC3)n2)c1	·	3	3	3	·	1	·
Cc1cc(-c2csc(NC(=O)c3ccc(=O)[nH]c3)n2)c(C)n1Cc1ccccc1	1	8	26*	-3	18	-6	0
COc1cc(/C=N/NC(=S)NC2CC3CC2C2C=CCC32)ccc1O (stereo not drawn)	5	-4	23*	-6	-4	10	15
CNC(=S)Nc1cccc(C(C)=O)c1	-1	1	17*	-10	3	8	2
O=[N+]([O-])c1ccc(/C=N/Nc2ccnc3cc(Cl)ccc23)o1	-33	0	20*	-8	22	17	5
COc1cc(C=Nn2c(-c3cc(-c4ccccc4)n[nH]3)n[nH]c2=S)ccc1OC(C)=O	·	-6	9	-2	·	0	·
CC(=O)Nc1ccc(S(=O)(=O)Nc2cccc(-n3cnnn3)c2)cc1	7	4	2	-3	2	0	·
CCOC(=O)C1=C(O)/C(=C\c2ccc(CNS(=O)(=O)c3ccc(Br)cc3)o2)N=C1C	0	2	18*	9	18	23	5
COCCNc1nc(NCc2cccc(OC)c2)c2sc(-c3ccccc3)cc2n1	-5	-6	34*	-11	·	27	31*
O=C1NC(=Nc2ccccc2)S/C1=C\C=C\c1ccco1	9	3	24*	-4	18	21	1
